Source: ChEMBL document CHEMBL1122046, “Quaternary heterocyclylamino beta-lactams: a generic alternative to the classical acylamino side chain” (1982)
Converted amounts (≈) assume the structure as drawn.

Test system: Staphylococcus aureus
Assay: Inhibition zone diameter against aerobic organism Staphylococcus aureus strain 2314
Details: not given

Compound	zone diameter [mm]
CC(O)[C@H]1C(=O)N2C(C(=O)[O-])=C(SCCNc3cccc[n+]3C)C[C@H]12 (stereo partly drawn)	42.5
CC(O)[C@H]1C(=O)N2C(C(=O)O)=C(SCCNC3=NCCC3)C[C@H]12 (stereo partly drawn)	38

Test system: Salmonella
Assay: Minimum inhibitory concentration against aerobic organism Salmonella strain 3860
Details: not given

MIC [µg/mL]	Compound
0.125 (≈ 0.244 µM)	Cc1nnc(SCC2=C(C(=O)[O-])N3C(=O)[C@@H](Nc4cc[n+](Cc5ccccc5)cc4)[C@H]3SC2)s1

Test system: not listed separately
Assay: Minimum inhibitory concentration against aerobic organism Salmonella schottmuelleri strain 2837
Type: functional
Details: Salmonella; read-out: MIC
Procedure, shortened: (§1)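 Agar-dilution MIC in µg/mL against aerobic bacterial strains on tryptocase soy agar, with inoculum applied as spots. Most series used 10^5 cfu per spot, and a later series used 10^4 cfu per spot. In some tables, footnoted strains were instead tested on Mueller-Hinton or nutrient agar. β-Lactamase-producing strains are flagged.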

MIC [µg/mL]	Compound
0.78 (≈ 2.54 µM)	C[n+]1ccc(NC2C(=O)N3C2SC(C)(C)[C@@H]3C(=O)[O-])cc1 (stereo partly drawn)

Test system: Escherichia coli
Assay: MIC against aerobic organism Escherichia coli strain 2891
Type: functional
Details: Escherichia coli; read-out: MIC
Procedure, shortened: as §1

MIC [µg/mL]	Compound
50 (≈ 163 µM)	C[n+]1ccc(NC2C(=O)N3C2SC(C)(C)[C@@H]3C(=O)[O-])cc1 (stereo partly drawn)
< 0.06	Cc1nnc(SCC2=C(C(=O)[O-])N3C(=O)[C@@H](Nc4cc[n+](Cc5ccccc5)cc4)[C@H]3SC2)s1

Test system: Proteus vulgaris
Assay: Minimum inhibitory concentration against aerobic organism Proteus vulgaris strain 2829
Type: functional
Details: Proteus vulgaris; read-out: MIC
Procedure, shortened: as §1

MIC [µg/mL]	Compound
0.25 (≈ 0.489 µM)	Cc1nnc(SCC2=C(C(=O)[O-])N3C(=O)[C@@H](Nc4cc[n+](Cc5ccccc5)cc4)[C@H]3SC2)s1

Test system: Proteus mirabilis
Assay: Minimum inhibitory concentration against aerobic organism Proteus mirabilis strain 2830
Type: functional
Details: Proteus mirabilis; read-out: MIC
Procedure, shortened: as §1

MIC [µg/mL]	Compound
128 (≈ 250 µM)	Cc1nnc(SCC2=C(C(=O)[O-])N3C(=O)[C@@H](Nc4cc[n+](Cc5ccccc5)cc4)[C@H]3SC2)s1

Test system: Klebsiella aerogenes
Assay: Minimum inhibitory concentration against aerobic organism Enterobacter aerogenes strain 2828
Type: functional
Details: not given
Procedure, shortened: as §1

MIC [µg/mL]	Compound
16 (≈ 31.3 µM)	Cc1nnc(SCC2=C(C(=O)[O-])N3C(=O)[C@@H](Nc4cc[n+](Cc5ccccc5)cc4)[C@H]3SC2)s1

Test system: Enterococcus faecalis
Assay: Minimum inhibitory concentration against aerobic organism Streptococcus faecalis strain 2864
Type: functional
Details: not given
Procedure, shortened: as §1

MIC [µg/mL]	Compound
64 (≈ 125 µM)	Cc1nnc(SCC2=C(C(=O)[O-])N3C(=O)[C@@H](Nc4cc[n+](Cc5ccccc5)cc4)[C@H]3SC2)s1

Test system: Enterococcus faecalis
Assay: Minimum inhibitory concentration against aerobic organism Streptococcus faecalis strain 2864
Details: not given

MIC [µg/mL]	Compound
> 100	C[n+]1ccc(NC2C(=O)N3C2SC(C)(C)[C@@H]3C(=O)[O-])cc1 (stereo partly drawn)

Test system: Streptococcus pyogenes
Assay: Inhibition zone diameter against aerobic organism Streptococcus pyogenes strain 2874
Details: not given

Compound	zone diameter [mm]
CC(O)[C@H]1C(=O)N2C(C(=O)[O-])=C(SCCNc3cccc[n+]3C)C[C@H]12 (stereo partly drawn)	37
CC(O)[C@H]1C(=O)N2C(C(=O)O)=C(SCCNC3=NCCC3)C[C@H]12 (stereo partly drawn)	40

Test system: Staphylococcus aureus
Assay: Minimum inhibitory concentration against aerobic organism Staphylococcus aureus strain 2868
Type: functional
Details: Staphylococcus aureus; read-out: MIC
Procedure, shortened: as §1

MIC [µg/mL]	Compound
> 100	C[n+]1ccc(NC2C(=O)N3C2SC(C)(C)[C@@H]3C(=O)[O-])cc1 (stereo partly drawn)
2 (≈ 3.91 µM)	Cc1nnc(SCC2=C(C(=O)[O-])N3C(=O)[C@@H](Nc4cc[n+](Cc5ccccc5)cc4)[C@H]3SC2)s1

Test system: Staphylococcus aureus
Assay: Minimum inhibitory concentration against aerobic organism Staphylococcus aureus strain 2865
Type: functional
Details: not given
Procedure, shortened: as §1

MIC [µg/mL]	Compound
0.25 (≈ 0.489 µM)	Cc1nnc(SCC2=C(C(=O)[O-])N3C(=O)[C@@H](Nc4cc[n+](Cc5ccccc5)cc4)[C@H]3SC2)s1

Test system: Klebsiella pneumoniae
Assay: Minimum inhibitory concentration against aerobic organism Klebsiella pneumoniae strain 4005
Type: functional
Details: not given
Procedure, shortened: as §1

MIC [µg/mL]	Compound
16 (≈ 31.3 µM)	Cc1nnc(SCC2=C(C(=O)[O-])N3C(=O)[C@@H](Nc4cc[n+](Cc5ccccc5)cc4)[C@H]3SC2)s1

Test system: Enterobacter cloacae
Assay: Minimum inhibitory concentration against aerobic organism Enterobacter cloacae strain 2646
Type: functional
Details: Enterobacter cloacae; read-out: MIC
Procedure, shortened: as §1

MIC [µg/mL]	Compound
> 100	C[n+]1ccc(NC2C(=O)N3C2SC(C)(C)[C@@H]3C(=O)[O-])cc1 (stereo partly drawn)
0.125 (≈ 0.244 µM)	Cc1nnc(SCC2=C(C(=O)[O-])N3C(=O)[C@@H](Nc4cc[n+](Cc5ccccc5)cc4)[C@H]3SC2)s1

Test system: Salmonella
Assay: Inhibition zone diameter against aerobic organism Salmonella strain 826
Details: not given

Compound	zone diameter [mm]
CC(O)[C@H]1C(=O)N2C(C(=O)[O-])=C(SCCNc3cccc[n+]3C)C[C@H]12 (stereo partly drawn)	27.5
CC(O)[C@H]1C(=O)N2C(C(=O)O)=C(SCCNC3=NCCC3)C[C@H]12 (stereo partly drawn)	28

Test system: Pseudomonas aeruginosa
Assay: Inhibition zone diameter against aerobic organism Pseudomonas aeruginosa strain 3350
Details: not given

Compound	zone diameter [mm]
CC(O)[C@H]1C(=O)N2C(C(=O)[O-])=C(SCCNc3cccc[n+]3C)C[C@H]12 (stereo partly drawn)	17.5
CC(O)[C@H]1C(=O)N2C(C(=O)O)=C(SCCNC3=NCCC3)C[C@H]12 (stereo partly drawn)	25.5

Test system: Serratia marcescens
Assay: Inhibition zone diameter against aerobic organism Serratia marcescenes strain 2855
Details: not given

Compound	zone diameter [mm]
CC(O)[C@H]1C(=O)N2C(C(=O)[O-])=C(SCCNc3cccc[n+]3C)C[C@H]12 (stereo partly drawn)	26
CC(O)[C@H]1C(=O)N2C(C(=O)O)=C(SCCNC3=NCCC3)C[C@H]12 (stereo partly drawn)	25.5

Test system: Streptococcus pyogenes
Assay: Minimum inhibitory concentration against aerobic organism Streptococcus pyogenes strain 3124
Type: functional
Details: Streptococcus pyogenes; read-out: MIC
Procedure, shortened: as §1

MIC [µg/mL]	Compound
1.56 (≈ 5.08 µM)	C[n+]1ccc(NC2C(=O)N3C2SC(C)(C)[C@@H]3C(=O)[O-])cc1 (stereo partly drawn)

Test system: Shigella
Assay: Minimum inhibitory concentration against aerobic organism Shigella species strain 2880
Type: functional
Details: Shigella; read-out: MIC
Procedure, shortened: as §1

MIC [µg/mL]	Compound
12.5 (≈ 40.7 µM)	C[n+]1ccc(NC2C(=O)N3C2SC(C)(C)[C@@H]3C(=O)[O-])cc1 (stereo partly drawn)

Test system: Morganella morganii
Assay: Disk zone diameter (25 ug/disk) against aerobic organism Morganella morganii strain 2834
Details: not given

Compound	zone diameter [mm]
CC(O)[C@H]1C(=O)N2C(C(=O)[O-])=C(SCCNc3cccc[n+]3C)C[C@H]12 (stereo partly drawn)	27

Test system: Pseudomonas aeruginosa
Assay: Minimum inhibitory concentration against aerobic organism Pseudomonas aeruginosa strain 2835
Type: functional
Details: not given
Procedure, shortened: as §1

MIC [µg/mL]	Compound
> 128	Cc1nnc(SCC2=C(C(=O)[O-])N3C(=O)[C@@H](Nc4cc[n+](Cc5ccccc5)cc4)[C@H]3SC2)s1

Test system: Klebsiella pneumoniae
Assay: Minimum inhibitory concentration against aerobic organism Klebsiella pneumoniae strain 2882
Type: functional
Details: Klebsiella pneumoniae; read-out: MIC
Procedure, shortened: as §1

MIC [µg/mL]	Compound
100 (≈ 325 µM)	C[n+]1ccc(NC2C(=O)N3C2SC(C)(C)[C@@H]3C(=O)[O-])cc1 (stereo partly drawn)

Test system: Morganella morganii
Assay: Minimum inhibitory concentration against aerobic organism Morganella morganii strain 2833
Type: functional
Details: Morganella morganii; read-out: MIC
Procedure, shortened: as §1

MIC [µg/mL]	Compound
128 (≈ 250 µM)	Cc1nnc(SCC2=C(C(=O)[O-])N3C(=O)[C@@H](Nc4cc[n+](Cc5ccccc5)cc4)[C@H]3SC2)s1

Test system: Klebsiella
Assay: Inhibition zone diameter against aerobic organism Klebsiella species strain 2921
Details: not given

Compound	zone diameter [mm]
CC(O)[C@H]1C(=O)N2C(C(=O)[O-])=C(SCCNc3cccc[n+]3C)C[C@H]12 (stereo partly drawn)	26
CC(O)[C@H]1C(=O)N2C(C(=O)O)=C(SCCNC3=NCCC3)C[C@H]12 (stereo partly drawn)	24
